# High-throughput results: PubChem BioAssay, several laboratories
# This is a sample that favours compounds with a hit; in the whole collection about 0.89% have one here.
# MIN6 prolif – inducers of beta-cell replication in MIN6 cells; MIN6 cells proliferation, ATPlite luminescence, 48 h; cells starved in 0.2% serum; 100% = growth in 10% serum; proliferation, % at 10 µM; hit rate 0.29% among 330,000;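 active = compounds whose signal lies at least 3.5 SD above the mean of all wells on their plate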;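 note: 0% = DMSO-treated cells in low-serum medium and 100% = 10% serum control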
# NTR1 ag – NTR1 (human) agonism; hit rate 0.17% among 330,000; activation, % at 20 µM; NTR1-U2OS beta-arrestin-GFP spot imaging, agonist mode; P30989;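 active = activation at or above 40% of the spot to cytoplasm intensity ratio, with at least 20 cells analyzed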;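 note: 0% = DMSO without peptide and 100% = 100 nM NTR1 peptide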
# T cell HTS – T cell immune modulators affecting CD8 T cell-vesicle binding; 2C CD8+ T cell-vesicle binding, flow cytometry; stronger effect = lower value; response (vesicle binding), % at 7 µM; hit rate 0.068% among 330,000; AID 2052;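 active = response, share of CD8 T cells binding vesicles, and their 90th percentile fluorescence all below set limits, cut at about 80% in these data, passing the limit was not always enough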;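 note: values below 100% mean blocked vesicle binding to the CD8+ T cells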
#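 Material: 2C TCR transgenic mouse naive CD8+ T cells, MACS-purified. Also added: QL9-charged Drosophila Ld/ICAM-1/B7-1 vesicles. Timing: binding 1.5 h at 37 °C. Measured by: high-throughput flow cytometry with anti-B7-1 and anti-CD8 staining. Read-out: percent CD8+ FL2 mean versus row control. Controls: Unloaded micro-vesicles (low), QL9 vesicles with 0.7% DMSO (high).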
# Xi reactivation – activators of X-chromosome reactivation in mouse fibroblasts; XiGFP mouse fibroblasts, % GFP-positive cells imaging, 3 d; cells co-treated with 5-aza-dC sensitizer; scaled so ellipticine positive control = 100%; hit rate 0.055% among 360,000; activation, % at 7.58 µM; AID 743238;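 active = mean normalized replicate activation at least 10% and every replicate at or above 10%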;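 note: 0% = median of on-plate neutral control wells and 100% = ellipticine 6 µM median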
#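 System: 68-5-11 XiGFP fibroblast line; Timing: 3 days compound exposure; Compound dosing: one concentration, pinned; Benchmarks: positive control ellipticine, 6 µM final; Buffer or medium: DMEM containing 5-aza-dC.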
# V-ATPase pHluor – yeast V-ATPase proton transport regulation by pHLuorin; response, % at 10 µM; hit rate 0.37% among 350,000; S. cerevisiae, pHLuorin cytosolic pH fluorescence; in the data active = response mostly above about 7.3%, no sharp cut-off; inactive = mostly below about 5.4%; note: actives read high
# Arrestin-AP2 inh – blocks beta-arrestin peptide binding to AP2 adaptin; AID 504490; hit rate 0.31% among 340,000; inhibition, % at 10 µM; FITC-arrestin peptide / GST-AP2 beads, flow cytometry; AP2 beta2 appendage carries R879A mutation;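 active = inhibition above a set limit, near 3 SD of compounds lacking own fluorescence, cut at about 54% in these data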;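 note: plate controls were DMSO wells for no effect and 5 µM unlabelled arrestin peptide for full effect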
#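 System: GST-AP2 R879A glutathione beads; medium: PBS, Tween 20 0.05%, BSA 0.1%; reagent: fluorescein-tagged arrestin peptide at 50 nM final; schedule: pre-incubation 12 min, peptide binding 1 h, room temperature; detection: flow cytometry, FL1 (488/535 nm); read-out: inhibition as reduced fluorescein signal on beads, percent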
# NTR1 ag conf – NTR1 (human) agonism, confirmed | shares compounds with NTR1 ag | NTR1-U2OS beta-arrestin-GFP translocation imaging | activation, % at 20 µM | hit rate 38% among 480 | AID 504550;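 active = mean activation at 20 µM of at least 40%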;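 note: 0% = DMSO without peptide and 100% = 100 nM NTR1 peptide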
# Arr-AP2 CP1 – human beta-arrestin and AP2 interaction inhibition, cherry pick | AID 504908 | shares compounds with Arrestin-AP2 inh | inhibition, % at 10 µM | hit rate 2% among 1,300 | GST-AP2 beads, FITC arrestin peptide binding, flow cytometry; GST-fused beta2-adaptin appendage, R879A mutant;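 active = inhibition above a set limit, roughly 3 SD of non-fluorescent compound noise, cut at about 38% in these data; inactive = inhibition at or below that limit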;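 note: loss of bead fluorescence from 50 nM FITC arrestin peptide bound to appendage; 0% = negative control wells and 100% = excess unlabelled arrestin peptide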
# Target sequence (P63010 whole entry, looked up, the tested form may be a part, one chain of several): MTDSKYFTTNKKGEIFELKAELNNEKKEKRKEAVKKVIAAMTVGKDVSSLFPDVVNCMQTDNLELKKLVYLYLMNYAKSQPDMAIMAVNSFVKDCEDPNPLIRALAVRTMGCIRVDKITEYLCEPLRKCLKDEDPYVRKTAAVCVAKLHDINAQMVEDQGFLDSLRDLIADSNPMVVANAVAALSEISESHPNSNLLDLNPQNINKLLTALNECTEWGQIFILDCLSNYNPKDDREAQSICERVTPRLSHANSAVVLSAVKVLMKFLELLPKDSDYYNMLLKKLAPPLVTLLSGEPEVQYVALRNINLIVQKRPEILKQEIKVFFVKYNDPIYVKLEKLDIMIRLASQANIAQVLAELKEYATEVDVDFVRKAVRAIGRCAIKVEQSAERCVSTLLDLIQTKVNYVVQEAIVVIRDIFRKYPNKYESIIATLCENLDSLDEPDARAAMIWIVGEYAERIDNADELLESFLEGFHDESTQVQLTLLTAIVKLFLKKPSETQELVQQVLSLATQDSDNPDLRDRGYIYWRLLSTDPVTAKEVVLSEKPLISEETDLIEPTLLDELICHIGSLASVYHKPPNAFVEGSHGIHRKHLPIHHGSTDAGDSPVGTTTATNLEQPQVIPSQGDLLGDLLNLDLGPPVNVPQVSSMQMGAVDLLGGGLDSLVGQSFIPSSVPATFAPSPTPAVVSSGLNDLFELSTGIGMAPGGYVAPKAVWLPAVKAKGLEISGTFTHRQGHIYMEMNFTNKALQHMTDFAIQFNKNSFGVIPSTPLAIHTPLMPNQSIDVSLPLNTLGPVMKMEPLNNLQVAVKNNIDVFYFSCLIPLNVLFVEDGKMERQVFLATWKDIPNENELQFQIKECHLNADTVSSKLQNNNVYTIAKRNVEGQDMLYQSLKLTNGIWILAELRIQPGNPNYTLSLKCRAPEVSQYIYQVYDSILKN
# GST-FITC bead – GST-GSH bead binding interference, counter-screen. hit rate 2% among 1,300. GST-fluorescein binding to GSH beads, fluorescence. inhibition, % at 10 µM. AID 588338. shares compounds with Arrestin-AP2 inh;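 active = inhibition above 50%, about 3 SD of the inhibition seen with non-fluorescent compounds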;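 note: fluorescein maleimide labelled GST captured on 4 micron glutathione beads; higher means more loss of bead fluorescence from quenching or blocked binding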
# VATPase regulator – modulates yeast V-ATPase proton transport | shares compounds with V-ATPase pHluor | S. cerevisiae pHLuorin cytosolic pH | response, % at 10 µM | hit rate 2% among 980; in the data active = response above about 24%;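 note: plate controls were vehicle wells for no effect and positive control wells for full effect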
# * = called active by the depositor; i = inactive; x = not tested or not shown.
SMILES,MIN6 prolif,NTR1 ag,T cell HTS,Xi reactivation,V-ATPase pHluor,Arrestin-AP2 inh,others
CN1C(=O)NC(=O)/C(=C/c2ccc([N+](=O)[O-])s2)C1=O,-4,0,377,0,130*,15,
Cc1ccc(-c2cc(-c3ccc(C)cc3)[n+](-c3ccccc3)c(-c3ccc(C)cc3)c2)cc1,-9,34,153,x,-2,6,
C[n+]1c(-c2ccccc2)c2cc(N)ccc2c2ccc(N)cc21,-8,-2,167,19*,4,27,
O=C(O)CCn1cc(C=C2C(=O)NC(=S)NC2=O)c(-c2cccc(Cl)c2)n1,1,0,355,0,8.0*,5,VATPase regulator=-1
CC(=O)N1C[C@@H]2N[C@H](C1)C2c1ccc(Br)cc1 (some centres undefined),x,x,x,0,x,x,
Cc1ccc(OC(=O)N(C)C[C@H]2OCc3ccccc3-c3c(n(C)c4ccccc34)C(=O)N([C@@H](C)CO)C[C@H]2C)cc1,x,x,x,0,x,x,
Cc1[nH]c2ccccc2c1C(=O)C(=O)N1CC2CC(C1)c1cccc(=O)n1C2 (centres undefined),-1,0,187,0,9.1*,-35,VATPase regulator=-1
CN1[C@@H]2CN(S(C)(=O)=O)C[C@H]1C2c1ccc(Br)cc1 (some centres undefined),x,x,x,0,x,x,
COc1ccc(C(O)CNC(C)C)c(F)c1OC (centres undefined),2,0,858,0,27*,13,
CCCCCCn1c(=O)c(C(=O)Nc2c(C)n(C)n(-c3ccccc3)c2=O)c(O)c2ccccc21,-5,1,138,0,11*,1,VATPase regulator=2
CC(=O)N1[C@@H]2Cn3c(ccc(-c4cccc(C(=O)N(C)C)c4)c3=O)[C@H]1[C@@H](C(=O)O)[C@@H]2CO,x,x,x,0,x,x,
CC(C)NC(=O)N1C[C@@H]2C(c3ccc(Br)cc3)[C@H](C1)N2C (some centres undefined),x,x,x,0,x,x,
CS(=O)(=O)N1C[C@@H]2N[C@H](C1)C2c1ccccc1 (some centres undefined),x,x,x,0,x,x,
CCOC(=O)C1(CCOc2ccccc2)CCN(Cc2ccc(C)s2)CC1,-6,1,316,0,-1,57*,Arr-AP2 CP1=10;GST-FITC bead=-4
C=CCN1[C@@H]2CN(C(C)=O)C[C@H]1C2c1ccc(Br)cc1 (some centres undefined),x,x,x,0,x,x,
O=C(Cc1ccccc1)N1C[C@@H]2[C@H](c3ccccc31)[C@H](CO)N2Cc1ccccc1,x,x,x,0,x,x,
Cc1cccc(C(=O)Nc2ccc(Cl)cc2C(=O)c2ccccc2)c1,2,6,270,x,9.0*,9,VATPase regulator=-1
C[N+](C)(C)CC(=O)Nc1ccc(Cl)cc1C(=O)c1ccccc1,-3,1,327,0,3,32,
O=C1NC(=O)N(c2ccccc2)C(=O)/C1=C\c1ccc([N+](=O)[O-])o1,-1,0,749,x,x,x,
Cn1c(O)c(C=NCCOc2ccc(Cl)cc2)c(=O)n(C)c1=O,-1,-2,431,x,1,32,
CCOC(=O)C(c1c(O)c2ccccc2oc1=O)c1c(O)c2ccccc2oc1=O,x,x,x,0,x,x,
CC(C)NC(=O)N1C[C@@H]2N[C@H](C1)C2c1ccc(Br)cc1 (some centres undefined),x,x,x,0,x,x,
CN(C)c1ccc(C=C2C(=O)NC(=S)NC2=O)cc1[N+](=O)[O-],-1,0,146,0,-1,64*,Arr-AP2 CP1=17;GST-FITC bead=7
CN1C(=O)/C(=C\c2ccc(Br)s2)C(=O)NC1=S,x,x,293,0,21*,25,VATPase regulator=97*
CN1[C@@H]2CN(CC(F)(F)F)C[C@H]1C2c1ccc(Br)cc1 (some centres undefined),x,x,x,0,x,x,
SMILES,MIN6 prolif,NTR1 ag,T cell HTS,Xi reactivation,V-ATPase pHluor,Arrestin-AP2 inh,others
COc1ccccc1-n1c(CNCC2CCCO2)nc2ccccc2c1=O (centres undefined),2,0,664,0,5,60*,Arr-AP2 CP1=-1;GST-FITC bead=-7
O=C1NC(=O)N(c2ccccc2)C(=O)/C1=C\c1ccc([N+](=O)[O-])s1,-6,1,482,0,136*,44,
O=C(O)CCn1cc(C=C2C(=O)NC(=O)NC2=O)c(-c2ccc(Br)cc2)n1,0,3,513,x,-2,-2,
c1ccc2c(c1)cc1ccc3cccc4ccc2c1c34,x,x,x,0,-6,57*,Arr-AP2 CP1=11;GST-FITC bead=-1
Cc1ccc(-c2cc(-c3ccccc3)cc(-c3ccccc3)[n+]2-c2ccccc2)cc1,-9,50*,462,0,0,-12,NTR1 ag conf=82*
O=C1NC(=O)N(c2ccccc2)C(=O)/C1=C\C=C\c1ccccc1,-4,74*,714,1,8,4,NTR1 ag conf=49*
